This note sets out measurements from ChEMBL document CHEMBL1154067, “Antiviral and cytotoxic activities of aminoarylazo compounds and aryltriazene derivatives” (Bioorg Med Chem, 2009).

SMILES strings stand for the structures. Calls of active or inactive are those of the source. How the calls were made is not given here.

One may read the EC50 as the concentration that produces a half-maximal response. Broadly, the CC50 is the concentration at which the toxic effect on the cells reaches its halfway point.

For the first series, the system named is Yellow fever virus. The series is described as follows: Antiviral activity against Yellow fever virus infected in BHK-21 cells assessed as inhibition of virus-induced cytopathicity after 3 to 4 days by MTT assay. The class given is functional, organism-based.
Settings: not given
(Damage to the host cells serves as the signal in cytopathic effect assays.)
For `COc1c(C)c2c(c(O)c1C/C=C(\C)CCC(=O)O)C(=O)OC2` [MYCOPHENOLIC ACID], the concentration for a half-maximal effect (EC50) is over 100 µM.
Same read-out and setting: the figure for `CN1CCN(/N=N/c2ccccc2)CC1` is over 70 µM; for `O=[N+]([O-])c1ccc(/N=N/N2CCCC2)cc1` it is over 100 µM.
Turning to `COc1ccc(/N=N/N2CCCC2)cc1`, the EC50 was over 100 µM.

The subject of another series is Coxsackievirus B2. The experiment in a line: Antiviral activity against Coxsackie virus type B2 virus infected in african green monkey Vero-76 cells after 3 days by plaque reduction assay. The class given is functional, organism-based. The following applies: Enterovirus B, Vero 76, 72 h. In outline:
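Vero 76 cells seeded at 2 × 10^5 cells/well, grown overnight to confluence at 37 °C in 5% CO2, then infected at 50–100 PFU/well. Unadsorbed virus removed. Overlay of DMEM with 1% inactivated FCS and 0.75% methylcellulose, with or without serial compound dilutions. After 3 days at 37 °C, fixed and stained with crystal violet in PBS/50% ethanol; plaques counted. EC50 is the concentration reducing plaque number by 50%.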
For orientation: Plaques are areas of infected cells; plaque reduction assays count them against a control.
Consider `COc1c(C)c2c(c(O)c1C/C=C(\C)CCC(=O)O)C(=O)OC2` [MYCOPHENOLIC ACID], for which the concentration for a half-maximal effect (EC50) is over 13 µM.
The same measure, in the same setting: the figure for `CN1CCN(/N=N/c2ccccc2)CC1` is 14 µM.
The same measure, in the same setting: the figure for `O=[N+]([O-])c1ccc(/N=N/N2CCCC2)cc1` is over 90 µM; for `COc1ccc(/N=N/N2CCCC2)cc1` it is over 90 µM.

Test system in another series: not listed separately
The series is described as follows: Cytotoxicity against MDBK cells after 48 to 96 hrs by MTT assay. The class given is cell-based, Bos taurus. The following applies: cattle, mdbk. In a few lines:
(§1)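 Mock-infected cells in maintenance medium, MDBK at 6 × 10^5 and BHK at 1 × 10^6 cells/mL initial density, with or without serial compound dilutions. Run in parallel with antiviral assays. Viability by MTT after 48–96 h at 37 °C, 5% CO2. CC50 = concentration reducing viability 50%.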
`COc1c(C)c2c(c(O)c1C/C=C(\C)CCC(=O)O)C(=O)OC2` [MYCOPHENOLIC ACID] registered a CC50 of 42 µM.
In the case of `CN1CCN(/N=N/c2ccccc2)CC1`, the CC50 is over 100 µM.
The molecule `O=[N+]([O-])c1ccc(/N=N/N2CCCC2)cc1` yielded a half-maximal cytotoxic concentration (CC50) of over 100 µM.
For the molecule `COc1ccc(/N=N/N2CCCC2)cc1`, it took 60 µM to reach half-maximal cytotoxicity (CC50).

In the next series the test system is MT4. The series is described as follows: Cytotoxicity against human MT4 cells after 96 hrs by MTT assay. The class given is cell-based. The following applies: mt4, 96 h. In a few lines:
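Exponentially growing mock-infected MT-4 seeded at 1 × 10^5 cells/mL in RPMI-1640 with 10% FCS, penicillin and streptomycin. Incubated with or without serial compound dilutions at 37 °C, 5% CO2. Viability by MTT after 96 h. CC50 = concentration reducing viability 50%.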
On the technique in general: Formazan colour is commonly taken as a measure of viable cells.
With `COc1c(C)c2c(c(O)c1C/C=C(\C)CCC(=O)O)C(=O)OC2` [MYCOPHENOLIC ACID], the CC50 was 0.2 µM.
Still for that read-out and setting: the figure for `CN1CCN(/N=N/c2ccccc2)CC1` is 65 µM; for `O=[N+]([O-])c1ccc(/N=N/N2CCCC2)cc1` it is at least 100 µM; for `COc1ccc(/N=N/N2CCCC2)cc1` it is 68 µM.

The test system of another series is Vaccinia virus. The experiment in a line: Antiviral activity against Vaccinia virus after 3 days by plaque reduction assay. The following applies: Orthopoxvirus vaccinia. The class given is functional, organism-based.
On to `CN1CCN(/N=N/c2ccccc2)CC1`, for which the result was inactive.
Regarding `O=[N+]([O-])c1ccc(/N=N/N2CCCC2)cc1`, the result was inactive.
As to `COc1ccc(/N=N/N2CCCC2)cc1`, the result was inactive.

For a further series, the system named is Vero. The experiment in a line: Cytotoxicity against african green monkey Vero 76 cells by crystal violet staining. The class given is cell-based. The following applies: chlorocebus sabaeus, vero. In a few lines:
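Mock-infected Vero 76 seeded at 4 × 10^5 cells/mL, run in parallel with plaque assays, with or without serial compound dilutions. Cell number of monolayers determined by crystal violet staining. CC50 = concentration reducing viable cell number 50%.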
`COc1c(C)c2c(c(O)c1C/C=C(\C)CCC(=O)O)C(=O)OC2` [MYCOPHENOLIC ACID]: the CC50 was at least 13 µM.
Take `CN1CCN(/N=N/c2ccccc2)CC1`: the CC50 turned out to be 45 µM.
Still for that read-out and setting: the figure for `O=[N+]([O-])c1ccc(/N=N/N2CCCC2)cc1` is 90 µM.
Still for that read-out and setting: the figure for `COc1ccc(/N=N/N2CCCC2)cc1` is 90 µM.

Another series relates to Respiratory syncytial virus. The series is described as follows: Antiviral activity against Respiratory syncytial virus A2 infected in Vero-76 cells after 5 days by plaque reduction assay. It counts as functional, organism-based. The following applies: human respiratory syncytial virus, A2, Vero 76, 120 h.
With `COc1c(C)c2c(c(O)c1C/C=C(\C)CCC(=O)O)C(=O)OC2` [MYCOPHENOLIC ACID], the midpoint of the response, the EC50, lay at 0.6 µM.
Still for that read-out and setting: the figure for `CN1CCN(/N=N/c2ccccc2)CC1` is over 45 µM; for `O=[N+]([O-])c1ccc(/N=N/N2CCCC2)cc1` it is 60 µM.
`COc1ccc(/N=N/N2CCCC2)cc1` registered an EC50 of over 90 µM.

The subject of the next series is Human immunodeficiency virus 1. The experiment in a line: Antiviral activity against HIV1 infected in human MT4 cells assessed as inhibition of virus-induced cytopathicity after 4 days by MTT assay. The class given is functional, organism-based.
Settings: not given
Turning to `CN1CCN(/N=N/c2ccccc2)CC1`, the inhibition result is “inactive”.
The same measure, in the same setting: the entry for `O=[N+]([O-])c1ccc(/N=N/N2CCCC2)cc1` is “inactive”; for `COc1ccc(/N=N/N2CCCC2)cc1` it is “inactive”.

Test system in the next series: not listed separately
The experiment in a line: Cytotoxicity against hamster BHK21 cells assessed as reduction in cell viability after 48 to 96 hrs by MTT assay. It counts as cell-based, Mesocricetus auratus, BHK-21. The following applies: bhk-21. In outline: as §1
Consider `COc1c(C)c2c(c(O)c1C/C=C(\C)CCC(=O)O)C(=O)OC2` [MYCOPHENOLIC ACID], for which the cytotoxic concentration (CC50) was over 100 µM.
Regarding `CN1CCN(/N=N/c2ccccc2)CC1`, the CC50 amounted to 70 µM.
Consider `O=[N+]([O-])c1ccc(/N=N/N2CCCC2)cc1`, for which the half-maximal cytotoxic concentration (CC50) was at least 100 µM.
The same measure, in the same setting: the figure for `COc1ccc(/N=N/N2CCCC2)cc1` is at least 100 µM.

A further series relates to Poliovirus 1. The experiment in a line: Antiviral activity against Human poliovirus 1 strain Sabin after 2 days by plaque reduction assay. It counts as functional. The following applies: Enterovirus C, 48 h.
The molecule `COc1c(C)c2c(c(O)c1C/C=C(\C)CCC(=O)O)C(=O)OC2` [MYCOPHENOLIC ACID] showed an EC50 of over 13 µM.
Molecule `CN1CCN(/N=N/c2ccccc2)CC1` displayed an EC50 of over 45 µM.
Still for that read-out and setting: the figure for `O=[N+]([O-])c1ccc(/N=N/N2CCCC2)cc1` is 15 µM; for `COc1ccc(/N=N/N2CCCC2)cc1` it is over 90 µM.

Another series deals with Human alphaherpesvirus 1. The experiment in a line: Antiviral activity against HSV1 infected in Vero-76 cells after 3 days by plaque reduction assay. The class given is functional, organism-based. The following applies: Human alphaherpesvirus 1, Vero 76, 72 h.
Molecule `COc1c(C)c2c(c(O)c1C/C=C(\C)CCC(=O)O)C(=O)OC2` [MYCOPHENOLIC ACID] registered an EC50 of over 13 µM.
Same read-out and setting: the figure for `CN1CCN(/N=N/c2ccccc2)CC1` is over 45 µM; for `O=[N+]([O-])c1ccc(/N=N/N2CCCC2)cc1` it is over 90 µM; for `COc1ccc(/N=N/N2CCCC2)cc1` it is over 90 µM.

The test system of the next series is Mammalian orthoreovirus 1. The series is described as follows: Antiviral activity against Reovirus-1 infected in BHK-21 cells assessed as inhibition of virus-induced cytopathicity after 3 to 4 days by MTT assay. It counts as functional, organism-based. The following applies: Mammalian orthoreovirus 1, BHK-21. In outline:
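BHK-21 cells seeded at 5 × 10^4 cells/well, grown overnight to confluent monolayers at 37 °C in 5% CO2, then infected at m.o.i. 0.01 in serum-free medium. One hour later, MEM Earle's with 1% final inactivated FCS added, with or without serial compound dilutions. Viability read by MTT after 3–4 days at 37 °C. EC50 is the concentration giving 50% protection from cytopathogenicity.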
For the molecule `COc1c(C)c2c(c(O)c1C/C=C(\C)CCC(=O)O)C(=O)OC2` [MYCOPHENOLIC ACID], the half-maximal effective concentration (EC50) was over 100 µM.
As to `CN1CCN(/N=N/c2ccccc2)CC1`, the half-maximal effective concentration (EC50) is over 70 µM.
`O=[N+]([O-])c1ccc(/N=N/N2CCCC2)cc1`: the EC50 is over 100 µM.
On the same count and under the same terms, the figure for `COc1ccc(/N=N/N2CCCC2)cc1` is over 100 µM.

For a further series, the system named is Bovine viral diarrhea virus 1. The experiment in a line: Antiviral activity against Bovine viral diarrhea virus infected in MDBK cells assessed as inhibition of virus-induced cytopathicity after 3 to 4 days by MTT assay. The class given is functional, organism-based. The following applies: Bovine viral diarrhea virus isolates and strains.
As for `COc1c(C)c2c(c(O)c1C/C=C(\C)CCC(=O)O)C(=O)OC2` [MYCOPHENOLIC ACID], the EC50 was over 42 µM.

Another series has as its system Vesicular stomatitis virus. The experiment in a line: Antiviral activity against Vesicular stomatitis virus after 2 days by plaque reduction assay. It counts as functional, organism-based.
Settings: not given
As for `CN1CCN(/N=N/c2ccccc2)CC1`, the result was inactive.
On to `O=[N+]([O-])c1ccc(/N=N/N2CCCC2)cc1`, for which the outcome was inactive.
Same read-out and setting: the entry for `COc1ccc(/N=N/N2CCCC2)cc1` is “inactive”.
